Laboratory results as given in ChEMBL document CHEMBL1275284, “Therapeutic potential of sulindac hydroxamic acid against human pancreatic and colonic cancer cells” (Eur J Med Chem, 2010).
Calls of active or inactive are those of the source. The rule behind the calls is not given here.

What was measured:
[1] = tested on: MIA PaCa-2; assay: Cytotoxicity against human MIAPaCa2 cells after 72 hrs by WST-1 assay; type: functional, cell-based; settings: MIA PaCa-2, 72 h
[2] = Cytotoxicity against human COLO320 cells after 72 hrs by WST-1 assay; type: functional, cell-based; settings: COLO 320, 72 h
[3] = tested on: MIA PaCa-2; assay: Induction of apoptosis in human MIAPaCa2 cells assessed as DNA internucleosomal fragmentation at 200 uM after 48 hrs relative to control; type: functional, cell-based
Method in brief: (§1)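 MIA PaCa-2 or COLO320 cells (DMEM, 10% FBS, 2.5% horse serum, 37 °C, 5% CO2) treated 48 h at 200 µM. Oligonucleosomal fragments in the cytoplasmic fraction measured, along with necrotic death, expressed relative to untreated control. Mean ± SEM, n = 3.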

[4] = tested on: COLO 320; assay: Induction of apoptosis in human COLO320 cells assessed as DNA internucleosomal fragmentation at 200 uM after 48 hrs relative to control; type: functional, cell-based; method in brief: as §1
[5] = tested on: MIA PaCa-2; assay: Induction of apoptosis in human MIAPaCa2 cells assessed as increase in caspase 3/7 activation at 200 uM after 24 hrs by spectrofluorimetry relative to control; type: functional
Method in brief: (§2)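 Caspase 3/7 activity assayed after 24 h exposure of cells to 200 µM compound. Fluorescent signal of treated cells expressed as a ratio to that of vehicle-only untreated cells. Mean ± SEM, n = 3.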

[6] = tested on: COLO 320; assay: Induction of apoptosis in human COLO320 cells assessed as increase in caspase 3/7 activation at 200 uM after 24 hrs by spectrofluorimetry relative to control; type: functional; method in brief: as §2
[7] = tested on: MIA PaCa-2; assay: Induction of apoptosis in human MIAPaCa2 cells assessed as change in Bax to Bcl2 mRNA expression ratio at 200 uM after 24 hrs by RT-PCR assay relative to control; type: functional, cell-based
Method in brief: (§3)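 Cells exposed 24 h to 200 µM compound. bax and bcl-2 mRNA measured by semi-quantitative RT-PCR, normalized to GAPDH mRNA, and the bax:bcl-2 ratio compared with control. Mean ± SEM, n = 3.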

[8] = tested on: COLO 320; assay: Induction of apoptosis in human COLO320 cells assessed as increase in Bax to Bcl2 mRNA expression ratio at 200 uM after 24 hrs by RT-PCR assay relative to control; type: functional; method in brief: as §3
[9] = tested on: HUVEC; assay: Cytotoxicity against HUVEC at 0.1 uM after 96 hrs by trypan blue exclusion test; type: cell-based; settings: human
[10] = tested on: HUVEC; assay: Antiangiogenic activity in HUVEC assessed as inhibition of bFGF-induced cell proliferation at 0.1 uM after 96 hrs by haemocytometry; type: functional, cell-based; settings: Homo sapiens
[11] = tested on: HUVEC; assay: Antiangiogenic activity in HUVEC assessed as inhibition of VEGF-induced cell proliferation at 0.1 uM after 96 hrs by haemocytometry; type: functional, cell-based; settings: Homo sapiens

| SMILES | IC50 [1] | IC50 [2] | Activity [3] | Activity [4] | fold change (FC) [5] | fold change (FC) [6] | Activity [7] | Activity [8] | Activity [9] | Activity [10] | Activity [11] |
| --- | --- | --- | --- | --- | --- | --- | --- | --- | --- | --- | --- |
| CSc1ccc(C=C2C(C)=C(CC(=O)NO)c3cc(F)ccc32)cc1 | 32 µM | 6 µM | inactive | inactive | 5 | 5 | inactive | 130% | Non-toxic | Active | Active |
| CC1=C(CC(=O)NO)c2cc(F)ccc2C1=Cc1ccc(S(C)(=O)=O)cc1 | 44.4 µM | 26.2 µM | inactive | inactive | 5 | 5 |  |  | Non-toxic | Active | Active |
| CC1=C(CC(=O)NO)c2cc(F)ccc2C1=Cc1ccc([S+](C)[O-])cc1 (stereo not drawn) | 64.1 µM | 62.5 µM | inactive | inactive | 5 | 5 |  |  | Non-toxic | Active | Active |
| CC1=C(CC(=O)O)c2cc(F)ccc2/C1=C\c1ccc([S+](C)[O-])cc1 (stereo not drawn) [SULINDAC] | > 200 µM | > 200 µM | inactive | inactive |  |  |  |  |  |  |  |
| CSc1ccc(/C=C2/C(C)=C(CC(=O)O)c3cc(F)ccc32)cc1 [SULINDAC SULFIDE] | 146 µM | 38.7 µM | inactive | inactive |  |  | inactive |  |  | Active | Active |
| CC1=C(CC(=O)O)c2cc(F)ccc2/C1=C\c1ccc(S(C)(=O)=O)cc1 [EXISULIND] | > 200 µM | > 200 µM | inactive | inactive |  |  |  |  |  | Active | Active |
| CC1(C)OC(=O)C(c2cccc(F)c2)=C1c1ccc(S(C)(=O)=O)cc1 | > 200 µM | > 200 µM |  |  |  |  |  |  |  |  |  |
